Test results as given in ChEMBL document CHEMBL5053495, “A Versatile Sub-Nanomolar Fluorescent Ligand Enables NanoBRET Binding Studies and Single-Molecule Microscopy at the Histamine H3 Receptor” (J Med Chem, 2021).
Values belong to the compound of their own block, whether it stands above or below them.

Legend:
Histamine H3 receptor [1] = target: T1, Histamine H3 receptor (Homo sapiens, UniProt Q9Y5N1); experiment: Displacement of [3H]UR-P1294 from human H3R receptor expressed in HEK293 cells by radioligand competition binding assay; format: cell-based
T1 sequence (Q9Y5N1 whole entry): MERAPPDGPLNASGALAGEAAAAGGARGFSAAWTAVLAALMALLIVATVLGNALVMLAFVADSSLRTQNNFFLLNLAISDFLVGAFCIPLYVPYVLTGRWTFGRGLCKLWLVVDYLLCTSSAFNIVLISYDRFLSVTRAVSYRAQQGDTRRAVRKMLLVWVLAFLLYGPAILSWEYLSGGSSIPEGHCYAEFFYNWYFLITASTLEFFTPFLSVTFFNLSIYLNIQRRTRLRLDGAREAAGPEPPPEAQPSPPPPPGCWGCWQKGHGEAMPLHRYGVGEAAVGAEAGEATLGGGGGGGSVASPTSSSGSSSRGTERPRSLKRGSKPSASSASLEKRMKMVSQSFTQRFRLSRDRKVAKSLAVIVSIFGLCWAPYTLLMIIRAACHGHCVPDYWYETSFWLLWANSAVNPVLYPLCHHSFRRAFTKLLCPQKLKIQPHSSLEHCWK

Histamine H3 receptor [2] = target: T1, Histamine H3 receptor; experiment: Binding affinity in Nluc-hH3R assessed in HEK293T cells by NanoBRET binding assay; format: cell-based
Histamine H3 receptor [3] = target: T1, Histamine H3 receptor; experiment: Binding affinity in Nluc-hH3R assessed in HEK293 cells by NanoBRET binding assay; format: cell-based
Procedure, shortened: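 Saturation NanoBRET binding of the fluorescent ligand at live HEK293 cells stably expressing NLuc-hH3R; acceptor/donor BRET ratio; pKd from saturation isotherm; three independent experiments, each in duplicate.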

Histamine H3 receptor [4] = target: T1, Histamine H3 receptor; experiment: Binding affinity in human H3R assessed as association time constant by confocal microscopy
Histamine H3 receptor [5] = target: T1, Histamine H3 receptor; experiment: Binding affinity in Nluc-hH3R assessed as dissociation time constant by NanoBRET binding assay
Histamine H4 receptor = Histamine H4 receptor (Homo sapiens, UniProt Q9H3N8); experiment: Displacement of [3H]histamine from human H4R receptor expressed in HEK293 cells by radioligand competition binding assay; format: cell-based
Homo sapiens [6] = organism: Homo sapiens; experiment: Selectivity ratio of Ki for human H1 receptor to Ki for human H3 receptor
Histamine H3 receptor [7] = target: T1, Histamine H3 receptor; experiment: Binding affinity in human H3R assessed as association rate constant using confocal microscopy
Histamine H3 receptor [8] = target: T1, Histamine H3 receptor; experiment: Binding affinity in Nluc-hH3R assessed as association rate constant by NanoBRET binding assay
Homo sapiens [9] = organism: Homo sapiens; experiment: Selectivity ratio of Ki for human H4 receptor to Ki for human H3 receptor
Histamine H1 receptor = Histamine H1 receptor (Homo sapiens, UniProt P35367); experiment: Displacement of [3H]mepyramine from human H1R receptor expressed in HEK293 cells by radioligand competition binding assay; format: cell-based
Chain of Histamine H1 receptor (P35367 whole entry): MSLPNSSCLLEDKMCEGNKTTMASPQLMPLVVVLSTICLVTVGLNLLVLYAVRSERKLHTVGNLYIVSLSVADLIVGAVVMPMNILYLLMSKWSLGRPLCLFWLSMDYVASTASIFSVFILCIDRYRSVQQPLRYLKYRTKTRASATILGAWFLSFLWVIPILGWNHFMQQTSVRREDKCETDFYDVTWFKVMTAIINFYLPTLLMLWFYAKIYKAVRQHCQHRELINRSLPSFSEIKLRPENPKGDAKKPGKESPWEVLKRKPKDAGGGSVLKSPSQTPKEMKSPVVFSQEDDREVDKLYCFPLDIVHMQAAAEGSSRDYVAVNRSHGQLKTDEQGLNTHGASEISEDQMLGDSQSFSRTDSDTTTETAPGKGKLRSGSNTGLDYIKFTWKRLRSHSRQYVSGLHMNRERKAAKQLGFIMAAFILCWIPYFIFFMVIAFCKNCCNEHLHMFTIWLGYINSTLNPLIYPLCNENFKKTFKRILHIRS

Histamine H3 receptor [10] = target: T1, Histamine H3 receptor; experiment: Binding affinity in Nluc-hH3R assessed as association time constant receptor saturated after 15 mins by NanoBRET binding assay
Histamine H3 receptor [11] = target: T1, Histamine H3 receptor; experiment: Inhibition of human H3R expressed in HEK293-A cells assessed as inhibition of imetit-induced Gi2 activation by BRET assay; format: cell-based
Homo sapiens [12] = organism: Homo sapiens; experiment: Selectivity ratio of Ki for human H2 receptor to Ki for human H3 receptor
Histamine H3 receptor [13] = target: T1, Histamine H3 receptor; experiment: Binding affinity in human H3R as assessed as dissociation time constant using confocal microscopy relative to control
Histamine H3 receptor [14] = target: T1, Histamine H3 receptor; experiment: Binding affinity to human H3R expressed in HEK293 cells by flow cytometric analysis; format: cell-based
Histamine H3 receptor [15] = target: T1, Histamine H3 receptor; experiment: Binding affinity to human H3 receptor assessed as labeling efficiency by measuring dual color acquisition at 3 nM by microscopy based TIRF assay
Histamine H2 receptor = Histamine H2 receptor (Homo sapiens, UniProt P25021); experiment: Displacement of [3H]UR-DE25 from human H2R receptor expressed in HEK293 cells by radioligand competition binding assay; format: cell-based
Chain of Histamine H2 receptor (P25021 whole entry): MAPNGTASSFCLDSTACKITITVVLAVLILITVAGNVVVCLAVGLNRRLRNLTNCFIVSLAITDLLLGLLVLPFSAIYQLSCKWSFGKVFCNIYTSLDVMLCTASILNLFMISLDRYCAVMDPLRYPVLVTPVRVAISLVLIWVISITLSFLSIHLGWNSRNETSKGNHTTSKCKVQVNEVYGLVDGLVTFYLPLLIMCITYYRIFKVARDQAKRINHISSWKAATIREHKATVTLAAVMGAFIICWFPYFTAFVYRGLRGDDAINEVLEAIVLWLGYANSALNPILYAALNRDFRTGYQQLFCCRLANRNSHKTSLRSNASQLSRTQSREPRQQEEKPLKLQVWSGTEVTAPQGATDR

Histamine H3 receptor [16] = target: T1, Histamine H3 receptor; experiment: Binding affinity in human H3 receptor expressed in HEK293 cells by confocal microscopy; format: cell-based

Structure (SMILES): N=C(N)SCCc1cnc[nH]1 [IMETIT]
- Ki (Histamine H3 receptor [2]): 5.01 nM
- Ki (Histamine H3 receptor [3]): 12.6 nM

Structure (SMILES): CCN1CCN(C(=O)c2ccc(-c3nc4ccccc4s3)s2)CC1
- Ki (Histamine H3 receptor [2]): 19.5 nM
- Ki (Histamine H3 receptor [3]): 19.5 nM

Structure (SMILES): CN(C)c1ccc2c(-c3ccc(C(=O)NCCOCCOCCOCCNC(=O)C4CCN(Cc5ccc(OCCCN6CCCCC6)cc5)CC4)cc3C(=O)[O-])c3ccc(=[N+](C)C)cc-3oc2c1
- TIME (Histamine H3 receptor [4]): 0.008 h
- TIME (Histamine H3 receptor [5]): 0.107 h
- Ki (Histamine H4 receptor): > 100000 nM
- Ratio Ki (Homo sapiens [6]): > 100000
- Activity (Histamine H3 receptor [7]): 0.37 min⁻¹ nM⁻¹
- Ki (Histamine H3 receptor [1]): 0.302 nM
- Activity (Histamine H3 receptor [8]): 0.71 min⁻¹ nM⁻¹
- Ratio Ki (Homo sapiens [9]): > 100000
- Ki (Histamine H1 receptor): > 100000 nM
- TIME (Histamine H3 receptor [10]): 0.0328 h
- pKb (Histamine H3 receptor [11]): 9.04
- Ratio Ki (Homo sapiens [12]): > 100000
- Kd (Histamine H3 receptor [3]): 0.158 nM
- TIME (Histamine H3 receptor [13]): 0.0583 h
- Kd (Histamine H3 receptor [14]): 0.195 nM
- Activity (Histamine H3 receptor [15]): 96.1%
- Ki (Histamine H2 receptor): > 100000 nM
- Activity (Histamine H3 receptor [16]): 2.13 min⁻¹

The next lines start with the values.

- Ki (Histamine H3 receptor [1]): 0.275 nM
Structure (SMILES): CCOC(=O)C1CCN(Cc2ccc(OCCCN3CCCCC3)cc2)CC1

- Ki (Histamine H3 receptor [1]): 1.58 nM
Structure (SMILES): O=C(O)C1CCN(Cc2ccc(OCCCN3CCCCC3)cc2)CC1

- Ki (Histamine H3 receptor [1]): 0.398 nM
Structure (SMILES): NCCOCCOCCOCCNC(=O)C1CCN(Cc2ccc(OCCCN3CCCCC3)cc2)CC1
